The results in this text go back to the M2OR odorant receptor database.

Experiment [1] deals with O10A6. As to conditions: stereoisomer not certain. The gist of the method:
(§1)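 Values were gathered from published papers (main text and supplementary material), with extra details requested from the original authors when needed, and checked for typos and inconsistencies. Each receptor–molecule pair is called responsive (active) if the original authors judged the measured signal statistically different from baseline, and non-responsive (inactive) otherwise. Assay methods varied by source, often transient mammalian cell-line luciferase assays. Recorded details include cell line, G-protein, co-transfected protein and tags.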
Target sequence in this assay (as listed by the source): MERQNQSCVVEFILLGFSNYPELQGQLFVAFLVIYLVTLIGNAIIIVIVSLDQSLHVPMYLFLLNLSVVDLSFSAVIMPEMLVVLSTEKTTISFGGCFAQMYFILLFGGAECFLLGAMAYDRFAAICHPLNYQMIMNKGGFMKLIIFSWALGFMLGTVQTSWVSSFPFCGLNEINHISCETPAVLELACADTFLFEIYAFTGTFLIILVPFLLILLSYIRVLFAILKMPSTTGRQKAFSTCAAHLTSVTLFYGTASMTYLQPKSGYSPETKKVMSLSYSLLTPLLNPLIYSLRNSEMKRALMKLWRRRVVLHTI

For experiment [2], the system named is O10A6. Conditions: stereoisomer not certain. The gist of the method:
as §1
Target sequence in this assay (as listed by the source): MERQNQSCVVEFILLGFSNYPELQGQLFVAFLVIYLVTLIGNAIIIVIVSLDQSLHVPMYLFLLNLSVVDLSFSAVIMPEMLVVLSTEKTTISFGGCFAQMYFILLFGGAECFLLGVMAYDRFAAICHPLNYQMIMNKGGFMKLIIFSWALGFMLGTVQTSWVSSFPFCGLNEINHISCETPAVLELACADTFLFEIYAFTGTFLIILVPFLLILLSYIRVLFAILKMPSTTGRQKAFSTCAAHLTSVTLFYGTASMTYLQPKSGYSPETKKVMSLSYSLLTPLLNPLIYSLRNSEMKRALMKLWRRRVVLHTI
This is another data set of the same source.

Take `CCC(=O)OCCCc1ccccc1`: the “odorant receptor agonist call” value in the experiment on O10A6 [1] was “active”. Moreover, in the experiment with O10A6 [2], the “odorant receptor agonist call” value was “inactive”.
